The source made the active and inactive calls. The calls are words filed in the database; no cut-off is given here.
Experiments:
3T3-L1 [1] = experiment: Inhibition of adipogenesis in mouse 3T3L1 cells assessed as reduction in triglyceride content at 25 uM treated on day 0 to 3 by colorimetric assay; assay type: functional; details: 3T3-L1, 0 h
3T3-L1 [2] = experiment: Increase in AMPKalpha Thr172 phosphorylation in mouse 3T3L1 cells at 25 uM by Western blot method; assay type: cell-based; details: TDE = time-dependent effect
3T3-L1 [3] = experiment: Inhibition of adipogenesis in mouse 3T3L1 cells assessed as reduction in triglyceride content at 25 uM treated on day 3 to 9 by oil Red-O staining based microscopy; assay type: functional, cell-based
Outline: (§1)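 After 3T3-L1 differentiation (IBMX/dexamethasone/insulin induction, insulin, then basal medium), cells were PBS-washed and fixed in 4% formalin for 60 min. Stained with filtered Oil Red O for 30 min at room temperature and imaged at 40× objective. Dye eluted with isopropanol and read at 510 nm. Three independent experiments.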

[4] = Reduction in SREBP-1c mRNA expression in mouse 3T3L1 cells at 1 to 50 uM after 72 hrs by RT-PCR method; assay type: functional, cell-based; details: 3T3-L1
Outline: (§2)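 3T3-L1 preadipocytes grown in DMEM with 10% FBS at 37 °C under 5% CO2. Differentiation starts 2 days post-confluence (day 0) with IBMX, 100 ng/mL dexamethasone and insulin for 3 d, then insulin in 10% FBS/DMEM for 3 d, then basic medium for 3 d. Compound is added on day 0 and renewed at day 3. Vehicle control receives the same volume of DMSO.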

3T3-L1 [5] = experiment: Inhibition of adipogenesis in mouse 3T3L1 cells assessed as reduction in triglyceride content at 25 uM by colorimetric assay; assay type: functional, cell-based
3T3-L1 [6] = experiment: Inhibition of adipogenesis in mouse 3T3L1 cells assessed as reduction in triglyceride content at 25 uM treated on day 6 to 9 by oil Red-O staining based microscopy; assay type: functional, cell-based; outline: as §1
[7] = Reduction in C/PPARgamma mRNA expression in mouse 3T3L1 cells at 25 uM by RT-PCR method; assay type: functional, cell-based; details: 3T3-L1, TDE = time-dependent effect; outline: as §2
[8] = Reduction in FAS protein expression in mouse 3T3L1 cells at 25 uM after 9 days by Western blot method; details: 3T3-L1
[9] = Reduction in SREBP-1c protein expression in mouse 3T3L1 cells at 25 uM after 3 days by Western blot method; assay type: functional, cell-based; details: 3T3-L1; outline: as §2
[10] = Reduction in PPARgamma protein expression in mouse 3T3L1 cells at 25 uM after 3 days by Western blot method; assay type: functional, cell-based; details: 3T3-L1; outline: as §2
[11] = Reduction in AMPKbeta protein expression in mouse 3T3L1 cells at 1 to 50 uM after 9 days by Western blot method; assay type: functional, cell-based; details: 3T3-L1
Outline: (§3)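 Mouse 3T3-L1 cells taken through the differentiation protocol, with compound or DMSO vehicle given from day 0 and renewed at day 3. Cells lysed on ice for 0.5 h in RIPA with PMSF, Na3VO4, NaF and protease inhibitors, then centrifuged at 12,000g. Lysates run on 12% SDS-PAGE and transferred to PVDF. Blots probed overnight at 4 °C and detected with HRP secondary. Bands quantified by optical density against GAPDH. Three independent experiments.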

3T3-L1 [12] = experiment: Increase in AMPKalpha Thr172 phosphorylation in mouse 3T3L1 cells at 25 uM after 9 days by Western blot method; assay type: cell-based; outline: as §3
3T3-L1 [13] = experiment: Inhibition of adipogenesis in mouse 3T3L1 cells assessed as reduction in triglyceride content at 25 uM treated on day 3 to 6 by colorimetric assay; assay type: functional; details: 3T3-L1, 72 h
3T3-L1 [14] = experiment: Induction of cell cycle arrest in mouse 3T3L1 cells assessed as accumulation at G2/M phase at 25 uM after 24 hrs by flow cytometry (reference value: 29%); assay type: functional
[15] = Reduction in C/EBPbeta mRNA expression in mouse 3T3L1 cells after 72 hrs by RT-PCR method; assay type: functional, cell-based; details: 3T3-L1; outline: as §2
[16] = Reduction in C/EBPalpha mRNA expression in mouse 3T3L1 cells at 25 uM by RT-PCR method; assay type: functional, cell-based; details: 3T3-L1, TDE = time-dependent effect
[17] = Reduction in AMPKalpha protein expression in mouse 3T3L1 cells at 1 to 50 uM after 9 days by Western blot method; assay type: functional, cell-based; details: 3T3-L1; outline: as §3
3T3-L1 [18] = experiment: Increase in AMPKbeta Ser108 phosphorylation in mouse 3T3L1 cells at 1 to 50 uM after 9 days by Western blot method; assay type: cell-based; outline: as §3
3T3-L1 [19] = experiment: Increase in AMPKalpha Thr172 phosphorylation in mouse 3T3L1 cells at 1 to 50 uM after 9 days by Western blot method; assay type: cell-based; outline: as §3
[20] = Reduction in C/EBPbeta mRNA expression in mouse 3T3L1 cells at 25 uM by RT-PCR method; assay type: functional, cell-based; details: 3T3-L1, TDE = time-dependent effect; outline: as §2
[21] = Reduction in C/EBPalpha protein expression in mouse 3T3L1 cells at 25 uM after 3 days by Western blot method; assay type: functional, cell-based; details: 3T3-L1; outline: as §2
3T3-L1 [22] = experiment: Reduction in AMPKalpha1 mRNA expression in mouse 3T3L1 cells at 25 uM after 24 hrs by RT-PCR method; assay type: functional, cell-based
3T3-L1 [23] = experiment: Inhibition of adipogenesis in mouse 3T3L1 cells assessed as reduction in triglyceride content at 25 uM treated on day 0 to 3 by oil Red-O staining based microscopy; assay type: functional, cell-based; outline: as §1
[24] = Reduction in SCD1 protein expression in mouse 3T3L1 cells at 25 uM after 9 days by Western blot method; details: 3T3-L1
[25] = Reduction in SCD1 protein expression in mouse 3T3L1 cells at 1 to 50 uM after 9 days by Western blot method; assay type: functional, cell-based; details: 3T3-L1; outline: as §2
[26] = Reduction in C/EBPalpha mRNA expression in mouse 3T3L1 cells at 1 to 50 uM after 72 hrs by RT-PCR method; assay type: functional, cell-based; details: 3T3-L1
3T3-L1 [27] = experiment: Induction of cell cycle arrest in mouse 3T3L1 cells assessed as accumulation at G0/G1 phase at 1 to 50 uM after 24 hrs by flow cytometry; assay type: functional, cell-based

O=Cc1c(-c2nc3ccccc3c(=O)[nH]2)[nH]c2ccccc12
inhibition at 25 µM (3T3-L1 [1]): 50%
Activity (3T3-L1 [2]): tde
inhibition (3T3-L1 [3]): Active
Activity [4]: Active
Activity (3T3-L1 [5]): Active
inhibition (3T3-L1 [6]): Active
Activity [7]: tde
Activity [8]: Active
Activity [9]: Active
Activity [10]: Active
Activity [11]: Active
Activity (3T3-L1 [12]): Active
inhibition at 25 µM (3T3-L1 [13]): 30%
Activity (3T3-L1 [14]): 57%
Activity [15]: Dose-dependent effect
Activity [16]: tde
Activity [17]: Active
Activity (3T3-L1 [18]): Dose-dependent effect
Activity (3T3-L1 [19]): Dose-dependent effect
Activity [20]: tde
Activity [21]: Active
Activity (3T3-L1 [22]): Active
inhibition (3T3-L1 [23]): Active
Activity [24]: Active
Activity [25]: Active
Activity [26]: Active
Activity (3T3-L1 [27]): Dose-dependent effect
